Measurements gathered from unrelated publications.
Each line is one published result; the experiments were not run side by side.

SMILES | assay | system | conditions | measurement | result
CC(C)(C)c1ccc(O)c(CN(Cc2cc(C(C)(C)C)ccc2O)C2CCC(NC(N)=O)CC2)c1 (stereo not shown) |  | male C57BL/6 mouse, plasma | intraperitoneal, 5 mg/kg, single dose | clearance | 15.7 mL/min/kg
CCc1cc(OC)c2nccc(N3CCc4c(cc(Cn5ccnc5)cc4-c4cn(C)nc4C(F)(F)F)C3=O)c2c1 |  | male CD-1 mouse, plasma | intravenous, 3 mg/kg | C0 | 4310 ng/mL
COc1ccc(C(O)COc2ccc(-c3csc(-c4ccc(OCC(O)c5ccc(OC)c(OC)c5)cc4)n3)cc2)cc1OC (stereo not shown) |  | C57BL/6 mouse, plasma | intravenous, 3 mg/kg | C0 | 5280 ng/mL
O=C(NCCN1CCCC1)c1cc(-c2ccc(CN3CCOCC3)cc2)nc2ccc(F)cc12 |  | male beagle dog, blood | oral, 3 mg/kg | Cmax | 27 ng/mL
COc1cc2c3c(n(CCCN4CCOCC4)c(=O)c2cc1OC)-c1cc2c(cc1C3=O)OCO2 |  | male beagle dog, plasma | intravenous, 100 mg/m², infusion | Cmax | 461 ng/mL
CC(C)Oc1c(NC(=O)c2ccc(NC(=O)[C@H](CC(N)=O)NC(=O)c3ccc(NC(=O)c4ccc(C#N)cc4)cc3)cc2)ccc(C(=O)Nc2ccc(C(=O)O)cc2)c1O |  | male CD-1 mouse, plasma | intravenous, 5 mg/kg, single dose | C0 | 2940 ng/mL
CCn1c(=O)c(-c2cc(NC(=O)Nc3ccccc3)c(F)cc2Br)cc2cnc(NC)cc21 |  | beagle dog, plasma | oral, 5 mg/kg, single dose | CL/F | 21 mL/min/kg
CC[C@@H]1CN(C(=O)NCC(F)(F)F)C[C@@H]1c1cnc2cnc3[nH]ccc3n12 |  | beagle dog, plasma | oral, 1 mg/kg, single dose | Cmax | 89.4 ng/mL
COCc1nn(Cc2ccc(Cn3ccccc3=O)cc2)cc1C(=O)NCc1c(F)ccc(OC)c1F |  | male beagle dog, plasma | oral, 1 mg/kg | Cmax | 163 ng/mL
CCc1cc(C(=O)NC)c2nccc(N3CCc4c(cc(Cn5ccnc5)cc4-c4cn(C)nc4C(F)(F)F)C3=O)c2c1 |  | male CD-1 mouse, plasma | intravenous, 3 mg/kg | C0 | 7560 ng/mL
C[C@@H]1[C@H](O)[C@@H](C)/C=C/C=C/C=C/C=C/C=C/C=C/C=C/[C@H](O[C@@H]2O[C@H](C)[C@@H](O)[C@H](N)[C@@H]2O)C[C@@H]2O[C@](O)(C[C@@H](O)C[C@@H](O)[C@H](O)CC[C@@H](O)C[C@@H](O)CC(=O)O[C@H]1C)C[C@H](O)[C@H]2C(=O)O | haemolysis | rabbit | 64 µg/mL, 1 h | haemolysis | 100%
C=CC(=O)Nc1cc(Nc2nccc(Nc3cc(Cl)c(F)cc3C(C)(C)O)n2)c(OC)cc1N1CC[C@@H](N(C)C)C1 |  | beagle dog, plasma | intravenous, 1 mg/kg | clearance | 30.9 mL/min/kg
Cc1nn2c(-c3c(C)nn(C)c3-c3ccc(C(F)(F)F)cc3)nc(CO)c2c(=O)[nH]1 |  | male beagle dog, plasma | intravenous, 1 mg/kg | clearance | 1.3 mL/min/kg
COc1ccc2c(c1OCc1ccccc1)C[C@@H](C(=O)O)N(C(=O)C(c1ccccc1)c1ccccc1)C2 |  | male beagle dog, plasma | oral, 3 mg/kg | Cmax | 2710 ng/mL
COc1ccc2nccc(N3CCc4c(cc(Cn5ccnc5)cc4-c4cn(C)nc4C(F)(F)F)C3=O)c2c1 |  | male CD-1 mouse, plasma | intravenous, 3 mg/kg | C0 | 3430 ng/mL
C=CC(=O)N1CC2CC(n3nc(-c4ccc(C(=O)Nc5ccccn5)cc4)c4c(N)ncnc43)CC2C1 (stereo not shown) |  | male Wistar rat, plasma | oral, 100 mg/kg | Tmax | 4 h
